# iPSC survival up: enhancers of single-cell hiPSC survival, primary screen, ATPlite luminescence; 100% = ROCK inhibitor wells, 0% = DMSO; survival enhancement, % at 20 µM; 360,000 tested, 0.044% active; AID 602274, 2012; in the data active means survival enhancement above about 18%;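 further: cells exposed to compounds for 16 hours before the ATP read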
# Cneo AK release: Cryptococcus neoformans cell lysis inducers, primary screen, AK release luminescence, single concentration; lysis activity, % at 15 µM; 360,000 tested, 0.2% active; AID 651654, 2012; C. neoformans lysis, adenylate kinase release luminescence, 4 h; normalised: neutral wells 0, clomiphene wells 100;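 active means mean lysis activity across replicates of at least 80%, whatever share of replicates individually reach that level; inactive means mean lysis activity below 80%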
#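 Signal: Adenylate kinase release luminescence | Assay system: Log-phase Cryptococcus neoformans yeast cells | Input: Cells at 5 × 10^6 per mL | Buffer or medium: Fresh YPD growth medium | Compound: Single dose | Schedule: Static 4 h at 37 °C with compound, 1 h detection | Controls: Clomiphene | Read-out: Luminescence rise reflecting yeast cell lysis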
# SKN-1 inh: suppressors of acrylamide-induced Pgst-4::GFP reporter in worms, primary screen, SKN-1 inhibitor project, whole organism, uHTS, GFP/RFP fluorescence ratio, strain VP596; AID 624304, 2012; inhibition, % at 21.8 µM; 360,000 tested, 0.49% active; C. elegans VP596 Pgst-4::GFP/RFP ratio, 24 h;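 active means interference check ratio from 0.5 to 1.5 plus GFP to RFP signal ratio inhibition reaching or exceeding a fixed threshold, cut at about 30% in these data, passing the limit was not always enough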
# Ecoli rRNA inh: reduced GFP signal of wild-type E. coli, primary screen, bacterial rRNA inhibitor project, GFP/RFP fluorescence, OD600, single point; GFP signal change (wild-type ribosome), % (concentration not given with the values); AID 720706, 2013; E. coli WT GFP vs humanized-ribosome RFP mutants, 24 h; active compounds read low; DMSO median 0, no signal -100; 350,000 tested, 1.6% active;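 active means significant combined selectivity score with lowered wild-type GFP, culture density cut under 30%, mutant RFP and density less affected; inactive means any of these conditions unmet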
# DAGLB inh: DAGLB lipase inhibitors, primary screen, biochemical, fluorescence, HTS; HEK293T DAGLB membrane lysate, EnzChek fluorogenic substrate; inhibition, % at 5.17 µM; 340,000 tested, 0.059% active; in the data active means inhibition above about 34%
# Target sequence (Q8NCG7 whole entry, looked up): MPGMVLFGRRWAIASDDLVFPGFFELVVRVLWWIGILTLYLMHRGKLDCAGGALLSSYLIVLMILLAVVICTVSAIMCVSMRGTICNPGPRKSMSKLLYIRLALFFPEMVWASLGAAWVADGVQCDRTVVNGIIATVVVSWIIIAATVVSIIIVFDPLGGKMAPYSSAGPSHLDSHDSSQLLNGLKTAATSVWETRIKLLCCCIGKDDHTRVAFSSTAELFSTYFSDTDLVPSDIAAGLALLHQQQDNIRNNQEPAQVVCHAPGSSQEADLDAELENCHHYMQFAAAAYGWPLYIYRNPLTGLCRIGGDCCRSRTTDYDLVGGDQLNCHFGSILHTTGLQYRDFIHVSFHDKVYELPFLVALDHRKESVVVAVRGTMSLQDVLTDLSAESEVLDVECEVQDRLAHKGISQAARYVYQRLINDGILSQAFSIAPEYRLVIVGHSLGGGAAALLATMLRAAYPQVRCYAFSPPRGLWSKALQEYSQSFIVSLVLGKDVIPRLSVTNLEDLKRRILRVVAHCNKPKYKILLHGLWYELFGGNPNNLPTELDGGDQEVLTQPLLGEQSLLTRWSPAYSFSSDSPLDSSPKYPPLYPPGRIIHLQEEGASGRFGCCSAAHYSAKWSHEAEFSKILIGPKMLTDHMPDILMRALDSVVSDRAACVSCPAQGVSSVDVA
# MT1-MMP act inh: blockers of MT1-MMP proenzyme processing, primary screen, HT1080 RFP-PRO-GFP cells, GFP/RFP fluorescence; 360,000 tested, 0.061% active; GFP/RFP ratio change, % at 20 µM; AID 651647, 2012; GFP/RFP ratio fluorescence, overnight; percent of plate control window, DMSO zero; Matrix metalloproteinase-14 (Homo sapiens), P50281;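 active means GFP/RFP ratio change of at least 30% with cell ATP level not reduced by more than half and red fluorescence within 50% of control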
#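 Assay system – RFP-PRO-GFP reporter HT1080 cells · Compound dosing – single dose of 20 µM compound, 1% DMSO final · Incubation – overnight compound exposure at 37 °C · Measure – GFP/RFP fluorescence ratio · Benchmarks – DMSO wells and RFP-L50D-GFP cells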
# HepG2 cytotox: cytotoxicity in HepG2 cells, dose response, cytotoxicity control, cell-based, CellTiter-Glo luminescence, cherry-pick, set 4. shares compounds with Ecoli rRNA inh. HepG2 viability, ATP luminescence, 72 h. activity change, negative = cytotoxicity, unspecified at 26 µM. 30 tested, under 10 active;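 active means compounds whose fitted half-maximal signal-loss concentration is at most twice their highest valid dose; inconclusive means flat curve with 30 to 70% signal loss, or poor fit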
# AID977621: growth inhibition of wild-type GFP E. coli, dose response, H69 mutant RFP, cherry-pick | shares compounds with Ecoli rRNA inh | E. coli wild-type GFP strain growth, fluorescence, 24 h | activity change, negative = inhibition at 50 µM | 1,900 tested, under 10 active | AID 977621, 2014;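 active means Wild-type ribosome reporter drop at least double the humanized mutant ribosome reporter drop, growth loss under a set limit; inconclusive means no clear call, values can overlap the other calls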;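 further: wild-type GFP and H69 mutant RFP strains grown together 50/50 in each well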
# AID977628: E. coli growth inhibition, wild-type GFP versus h24 humanized RFP strain, dose response, h24 mutant RFP vs wild-type GFP, cherry-pick | shares compounds with Ecoli rRNA inh | E. coli WT GFP strain growth, fluorescence, 24 h | activity change, negative = inhibition at 50 µM | 1,900 tested, under 10 active | AID 977628, 2014;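 active means compound lowering the normal-ribosome reporter at least twice as much as the humanized-ribosome reporter, growth loss under a set limit; inconclusive means no clear call, values can overlap the other calls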;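 further: wild-type GFP and h24 humanized RFP strains co-cultured 1 to 1 per well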
# Numbers stand for hits; i = inactive; ? = inconclusive; nt = no result given. Most compounds without a hit are left out; they make up all but 1.8% or so of the library.
SMILES,iPSC survival up,Cneo AK release,SKN-1 inh,Ecoli rRNA inh,DAGLB inh,MT1-MMP act inh,AID977621,others
N#CC1=C(N)Oc2cc(N)ccc2C1c1ccccc1F (stereo not drawn),i,i,i,i,i,i,nt,
Cc1cccc(NC(=O)CN(C)S(=O)(=O)c2cccc3cccnc23)c1,i,i,i,i,i,i,nt,
O=C(O)CSCC(=O)N1CCc2c([nH]c3ccccc23)C1C(F)(F)F (stereo not drawn),i,i,i,i,i,i,nt,
Cc1ccc(Nc2nc(-c3ccccc3)cs2)nc1,i,i,i,i,i,i,nt,
Cn1c(CO)cnc1SCC(=O)c1ccc(Br)cc1,i,nt,i,-21,i,i,i,AID977628=i
O=C(CNC(=O)c1ccccc1F)NCCc1ccc(Cl)cc1Cl,i,i,i,i,i,i,nt,
CC(=O)c1ccc(N2CCN(C(=O)C3CCN(S(=O)(=O)c4ccc5c(c4)CC(C)N5C(C)=O)CC3)CC2)cc1 (stereo not drawn),i,i,i,-19.0,i,i,i,
CS(=O)(=O)c1ccc2nc(NC(=O)CN3C(=O)C4CC=CCC4C3=O)sc2c1 (stereo not drawn),i,i,i,i,i,i,nt,
CCOC(=O)c1cnc2ccc(OCC)cc2c1NCCCN1CCOCC1,i,i,i,-22,i,i,i,AID977628=?
Cc1ccc(C2(c3noc(CN(C)Cc4cccnc4)n3)CCCC2)cc1,i,nt,i,-31,i,i,nt,AID977628=?
COc1ccccc1CN1Cc2ccccc2Oc2ccccc2S1(=O)=O,nt,nt,nt,-26.8,nt,nt,?,
O=C1c2ccccc2CCc2ccccc21,i,i,i,i,i,i,nt,
CNC[C@H]1Oc2ccc(NC(=O)C3CCCCC3)cc2C(=O)N([C@@H](C)CO)C[C@H]1C,nt,i,nt,i,nt,nt,nt,
Cc1nn2c(C)c(C(=O)Nc3ccccc3)cnc2c1-c1ccccc1,i,i,i,-32,i,i,i,AID977628=i
COc1ccc(S(=O)(=O)N(C)C)cc1NC(=O)c1ccc2c(c1)NC(=O)C(C)S2 (stereo not drawn),i,i,i,-21,i,i,i,
COCCn1c(SCC(=O)Nc2ccccc2OC)nc2ccccc21,i,nt,i,-24,i,i,i,AID977628=?
COc1ccccc1NC(=O)N1CCCCN2[C@@H](CO)[C@H](c3ccc(C#Cc4ccccc4)cc3)[C@@H]2C1,nt,i,nt,-30,nt,nt,i,
CN(C)S(=O)(=O)c1cccc(C(=O)OCC(=O)c2ccc3c(c2)NC(=O)CO3)c1,i,i,i,-27,i,i,i,AID977628=i
CCCCNC(=O)CCC(=O)Nc1ccc2nc(N3CCOCC3)cc(C)c2c1,i,i,i,nt,i,i,nt,
Cc1nc(SCC(=O)Nc2ccc3c(c2)OCCO3)nc(C)c1C,i,i,i,-18.0,i,i,i,
CCS(=O)(=O)NCC[C@H]1CC[C@H](NS(=O)(=O)c2cccc(Cl)c2)[C@@H](CO)O1,nt,i,nt,i,nt,nt,nt,

# Assay outcomes (PubChem BioAssay)
